The text below walks through data of ChEMBL document CHEMBL1122642, “Biomimetic approach to potential benzodiazepine receptor agonists and antagonists” (J Med Chem, 1984).

For assay [1], the target named is GABA-A receptor; anion channel. In words: In vitro inhibition of [3H]diazepam binding to rat cerebral cortical membrane benzodiazepine receptors. An outline of the steps: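 Thrice-washed rat cerebral cortex membranes in 50 mM Tris-HCl pH 7.4 (0.5–0.6 mg/mL protein), incubated 30 min at 4 °C with 2 nM [3H]diazepam plus test compound. Stopped with ice-cold Tris, then GF/B filtration and scintillation counting. Nonspecific binding with 3 μM unlabeled diazepam or clonazepam.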

Assay [2] in a line: In vitro binding to GABA-A benzodiazepine receptor of rat cerebral cortical membranes. Put shortly:
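Rat cerebral cortex homogenised in Tris-HCl (50 mM, pH 7.4), washed three times by centrifugation at 20000g, 4 °C, and resuspended at 0.5–0.6 mg protein/mL. Incubated with 2 nM [3H]diazepam, 30 min, 4 °C. Stopped with ice-cold buffer, GF/B filtered, scintillation counted. Nonspecific binding with 3 μM unlabelled diazepam or clonazepam. […] Mean of two experiments.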

For another assay, the species on record is Rattus norvegicus. In words: In vitro inhibition of [3H]diazepam binding to GABA-A benzodiazepine receptor of rat cerebral cortical membranes at 50 uM. The format is cell membranes. The settings on record: Membrane.

As a reminder, the Ki is the equilibrium dissociation constant of an inhibitor or competing ligand from its target. `NC(=O)c1cc2c3ccccc3nc-2c[nH]1` yielded a Ki in assay [1] of 0.068 µM. On the same count and under the same terms, under `O=C(O)C1Cc2cc(O)c(O)cc2CN1` (configuration not stated) stands greater than 50 µM. In assay [1], `COC(=O)c1cc2c(cn1)[nH]c1ccccc12` [BETA-CCM] yielded a Ki of 0.001 µM. What is called Kd is the equilibrium constant for the complex coming apart. Read a high Kd as a looser complex. `CN1C(=O)CN=C(c2ccccc2)c2cc(Cl)ccc21` [DIAZEPAM] displayed a Kd in assay [2] of 5.6 µM. In the case of `CC(=O)OCc1cc2c3ccccc3nc-2c[nH]1`, the affinity in assay [1] corresponds to a Ki of 750 µM. The same measure, in the same setting: under `OCc1cc2c3ccccc3nc-2c[nH]1` stands 1.47 µM.

The molecule `COC(=O)c1cc2cc(OC)c(OC)cc2cn1` returned a Ki in assay [1] of 10 µM. On the same count and under the same terms, under `O=C(O)C1Cc2[nH]cnc2CN1` (configuration not stated) stands greater than 50 µM. As usually defined, the Inhibition is the relative decrease from the control value, in per cent. A lower Inhibition goes with a response near the control. Turning to `COC(=O)C1Cc2c3n(c4ccccc24)C(=O)CCC3N1Cc1ccccc1` (configuration not stated), the Inhibition in the assay listed under Rattus norvegicus was 17%. `O=C1CCC2c3c(c4ccccc4n31)CCN2Cc1ccccc1` (configuration not stated) had a Ki in assay [1] of 11.2 µM. Still for that read-out and setting: under `COC(=O)c1cc2c3ccccc3n3c(=O)ccc(n1)c23` stands 0.1 µM. On the same count and under the same terms, under `CC(=O)c1cc2c3ccccc3nc-2c[nH]1` stands 0.058 µM; under `COC(=O)C1Cc2cc(OC)c(OC)cc2CN1` (configuration not stated), 32 µM; under `COC(=O)c1cc2[nH]cnc2cn1`, greater than 50 µM. Same read-out and setting: under `COC(=O)C1Cc2[nH]cnc2C(c2ccccc2)N1` (trans isomer) stands greater than 50 µM; under `COC(=O)c1cc2[nH]cnc2c(-c2ccccc2)n1`, 10 µM. Take `O=C(O)C1Cc2[nH]cnc2C(c2ccccc2)N1` (cis isomer): in assay [1], the Ki is greater than 50 µM.

In the case of `COC(=O)C1Cc2[nH]cnc2C(c2c(CO)cnc(C)c2O)N1` (configuration not stated), in assay [1], the Ki was greater than 50 µM. Same read-out and setting: with `COC(=O)C1Cc2ccccc2CN1` (configuration not stated) the figure was greater than 50 µM; with `O=c1ccc2nccc3c4ccccc4n1c23` [CANTHIN-6-ONE], 10 µM; with `CCOC(=O)c1cc2c(cn1)[nH]c1ccccc12`, 0.001 µM. On the same count and under the same terms, under `Cc1ncc(CO)c(C2NCCc3ncn(C)c32)c1O` (configuration not stated) stands greater than 50 µM.
